# Columns and labels:
# [1] = Genotoxicity in Salmonella typhimurium TA1535 harboring pSK1002 assessed as survival at 0.25 mg/ml in presence of Sprague-Dawley rat liver S9 fraction metabolic activation by SOS/umu assay relative to control; assay type: toxicity, subcellular; conditions: salmonella enterica subsp. enterica serovar typhimurium, read-out: Survival
# In short: (§1)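 Survival of S. typhimurium TA1535/pSK1002 exposed to a range of compound concentrations with or without S9 mix in 96-well format. Survival percentage measured as the cytotoxicity arm of the SOS/umu test. Concentrations with survival ≥80% are counted as non-cytotoxic.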
# [2] = Genotoxicity in Salmonella typhimurium TA1535 harboring pSK1002 assessed as umu gene induction at 0.063 mg/ml in absence of Sprague-Dawley rat liver S9 fraction metabolic activation by SOS/umu assay relative to control; assay type: toxicity; conditions: salmonella enterica subsp. enterica serovar typhimurium, read-out: FC
# In short: (§2)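 umu induction in S. typhimurium TA1535/pSK1002, with or without S9 mix, in 96-well format. β-galactosidase read colorimetrically with ONPG substrate. Output given as relative units and induction factor (IF). The run is valid if positive controls reach IF ≥2. A compound counts as genotoxic at IF ≥2 at a concentration giving ≥80% bacterial survival.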
# Trypanosoma cruzi [3] = test: Antitrypanosomal activity against Trypanosoma cruzi IRHOD/CO/2008/SN3;DTU 1 epimastigotes measured after 72 hrs by Neubauer hemocytometer; assay type: functional, organism-based; conditions: IRHOD/CO/2008/SN3;DTU 1, 72 h
# [4] = Genotoxicity in Salmonella typhimurium TA1535 harboring pSK1002 assessed as survival at 0.002 mg/ml in absence of Sprague-Dawley rat liver S9 fraction metabolic activation by SOS/umu assay relative to control; assay type: toxicity; conditions: salmonella enterica subsp. enterica serovar typhimurium, read-out: Survival
# In short: (§3)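 Salmonella typhimurium TA1535/pSK1002 was exposed to compounds at several concentrations with or without S9 mix, and bacterial survival % was measured. β-galactosidase induction was measured colorimetrically with ONPG substrate. Genotoxicity was counted where IF ≥ 2 at ≥80% survival; runs were valid if positive controls reached IF ≥ 2.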
# [5] = Genotoxicity in Salmonella typhimurium TA1535 harboring pSK1002 assessed as survival at 1 mg/ml in presence of Sprague-Dawley rat liver S9 fraction metabolic activation by SOS/umu assay relative to control; assay type: toxicity, subcellular; conditions: salmonella enterica subsp. enterica serovar typhimurium, read-out: Survival; in short: as §1
# Trypanosoma cruzi [6] = test: (§4) Antitrypanosomal activity against Trypanosoma cruzi MHOM/Pe/2011/Arequipa;DTU 5 bloodstream trypomastigote infected in BALB/c mouse assessed as parasite-free oesophagus in chronic phase at 20 mg/kg/day, po administered for 5 consecutive days starting from day 70 post infection followed by cyclophosphamide induced immunosuppression on day 80 post infection measured after day 100 post infection by PCR method relative to control; assay type: functional
# In short: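 Female BALB/c mice (10–12 weeks, three per group) were infected i.p. with 5 × 10^5 Arequipa bloodstream trypomastigotes. Dosing was oral, 20 mg/kg/day for 5 days, as a suspension in 5% DMSO/0.5% HPMC. Cyclophosphamide 200 mg/kg i.p. was given at day 80 pi. At necropsy (day 100) tissues were tested by PCR on the splice leader region (primers TC/TC1, 300 bp). Scored as x/3 mice positive.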
# Trypanosoma cruzi [7] = test: as §4, with “parasitemia reactivation” for “parasite-free oesophagus”, “acute” for “chronic”, “8” for “70”, “infection” for “infection measured after day 100 post infection”, “Neubauer chamber” for “PCR method”; assay type: functional
# In short: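 Female BALB/c mice (three per group) were infected i.p. with 5 × 10^5 Arequipa bloodstream trypomastigotes and treated orally at 20 mg/kg/day for 5 days (vehicle 5% DMSO/0.5% HPMC). Once parasitemia was undetectable (day 80 pi), cyclophosphamide 200 mg/kg was given i.p. Bloodstream parasites were then counted to give % reactivation versus untreated controls.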
# [8] = Genotoxicity in Salmonella typhimurium TA1535 harboring pSK1002 assessed as survival at 0.063 mg/ml in absence of Sprague-Dawley rat liver S9 fraction metabolic activation by SOS/umu assay relative to control; assay type: toxicity; conditions: salmonella enterica subsp. enterica serovar typhimurium, read-out: Survival; in short: as §1
# [9] = Genotoxicity in Salmonella typhimurium TA1535 harboring pSK1002 assessed as survival at 0.008 mg/ml in presence of Sprague-Dawley rat liver S9 fraction metabolic activation by SOS/umu assay relative to control; assay type: toxicity, subcellular; conditions: salmonella enterica subsp. enterica serovar typhimurium, read-out: Survival; in short: as §1
# [10] = Toxicity in BALB/c mouse infected with Trypanosoma cruzi MHOM/Pe/2011/Arequipa;DTU 5 bloodstream trypomastigote assessed as increase in serum total bilirubin level in acute phase at 20 mg/kg/day, po administered for 5 consecutive days starting from day 8 post infection and measured at day 14 post infection by biochemical analysis relative to control; assay type: organism-based; conditions: in vivo
# In short: (§5)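 Female BALB/c mice (10–12 weeks, 14–20 g; groups of three) were infected i.p. with 5 × 10^5 Arequipa bloodstream trypomastigotes. Dosing was oral at 20 mg/kg/day for 5 days, from day 8 pi (acute) or day 70 pi (chronic), as a 2 mg/ml suspension in 5% DMSO/0.5% HPMC; controls received vehicle. Cyclophosphamide 200 mg/kg i.p. was given at day 80 pi. Serum was collected 2 days post-treatment and at necropsy by cardiac puncture and compared with infected untreated controls.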
# [11] = Genotoxicity in Salmonella typhimurium TA1535 harboring pSK1002 assessed as survival at 0.001 mg/ml in presence of Sprague-Dawley rat liver S9 fraction metabolic activation by SOS/umu assay relative to control; assay type: toxicity, subcellular; conditions: salmonella enterica subsp. enterica serovar typhimurium, read-out: Survival; in short: as §3
# [12] = Genotoxicity in Salmonella typhimurium TA1535 harboring pSK1002 assessed as survival at 0.031 mg/ml in presence of Sprague-Dawley rat liver S9 fraction metabolic activation by SOS/umu assay relative to control; assay type: toxicity, subcellular; conditions: salmonella enterica subsp. enterica serovar typhimurium, read-out: Survival; in short: as §1
# [13] = Genotoxicity in Salmonella typhimurium TA1535 harboring pSK1002 assessed as umu gene induction at 0.004 mg/ml in absence of Sprague-Dawley rat liver S9 fraction metabolic activation by SOS/umu assay relative to control; assay type: toxicity; conditions: salmonella enterica subsp. enterica serovar typhimurium, read-out: FC; in short: as §2
# Trypanosoma cruzi [14] = test: Inhibition of Trypanosoma cruzi MHOM/Pe/2011/Arequipa;DTU 5 epimastigote Fe-SOD at 6.3 uM relative to control
# In short: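 Fe-SOD excreted by exponentially growing T. cruzi Arequipa epimastigotes cultured in supplemented MTL at 28 °C. Protein quantified by Bradford. SOD activity measured by the Beyer–Fridovich method. IC50 from inhibition curves by nonlinear regression. Mean of three independent determinations ± standard deviation.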
# Trypanosoma cruzi [15] = test: Trypanocidal activity against Trypanosoma cruzi trypomastigote form infected in African green monkey Vero cells assessed as ratio of infected cells at 50 uM measured after 72 hrs by Giemsa staining based assay relative to control; assay type: functional
# In short: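 Vero cells (1 × 10^4/well, on coverslips) were infected with trypomastigotes at MOI 10:1 for 24 h and washed three times with PBS. They were treated at 3.1, 6.25, 12.5, 25 and 50 µM for 72 h at 37 °C in 5% CO2. Infected cells were counted after Giemsa staining. Triplicates, two separate determinations.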
# [16] = (§6) Toxicity in BALB/c mouse infected with Trypanosoma cruzi MHOM/Pe/2011/Arequipa;DTU 5 bloodstream trypomastigotes assessed as decrease in serum alkaline phosphatase level in chronic phase at 20 mg/kg/day, po administered for 5 consecutive days starting from day 70 post infection measured on day 100 post infection relative to control; assay type: organism-based; design: scale not given: the % may be the effect or the level left; conditions: in vivo; in short: as §5
# [17] = as §6, with “trypomastigote” for “trypomastigotes”, “uric acid” for “alkaline phosphatase”; assay type: organism-based; design: scale not given: the % may be the effect or the level left; conditions: in vivo; in short: as §5
# [18] = as §6, with “trypomastigote” for “trypomastigotes”, “lactate dehydrogenase” for “alkaline phosphatase”; assay type: organism-based; design: scale not given: the % may be the effect or the level left; conditions: in vivo; in short: as §5
# [19] = Toxicity in BALB/c mouse infected with Trypanosoma cruzi MHOM/Pe/2011/Arequipa;DTU 5 bloodstream trypomastigote assessed as decrease in serum uric acid level in chronic phase at 20 mg/kg/day, po administered for 5 consecutive days starting from day 70 post infection and measured at day 76 post infection relative to control; assay type: organism-based; design: scale not given: the % may be the effect or the level left; conditions: in vivo; in short: as §5
structure (smiles),measurement,setting,value
O=C(CCN1CCN(c2ccc(Cl)cc2)CC1)c1ccc(O)cc1,viability at 0.25 mg/ml,[1],138%
same,fold induction at 0.063 mg/ml,[2],0.71
same,IC50,Trypanosoma cruzi [3],12.1 µM
same,viability at 0.002 mg/ml,[4],109%
same,viability at 1 mg/ml,[5],213%
same,Activity,Trypanosoma cruzi [6],63%
same,Activity,Trypanosoma cruzi [7],25%
same,viability at 0.063 mg/ml,[8],125%
same,viability at 0.008 mg/ml,[9],109%
same,Activity,[10],<= 10%
same,viability at 0.001 mg/ml,[11],106%
same,viability at 0.031 mg/ml,[12],102%
same,fold induction at 0.004 mg/ml,[13],0.68
same,inhibition,Trypanosoma cruzi [14],> 50%
O=C(Cn1ccnc1[N+](=O)[O-])NCc1ccccc1 [BENZNIDAZOLE],Ratio,Trypanosoma cruzi [15],18%
same,Activity,[16],<= 10%
same,Activity,[17],<= 30%
same,Activity,[18],<= 10%
same,IC50,Trypanosoma cruzi [3],15.3 µM
same,Activity,[19],<= 30%
same,Activity,Trypanosoma cruzi [6],38%
same,Activity,Trypanosoma cruzi [7],65%
O=C(CCN1CCN(c2ccc(C(F)(F)F)cc2)CC1)c1ccc(O)cc1,viability at 0.25 mg/ml,[1],140%
same,Ratio,Trypanosoma cruzi [15],7%
same,Activity,[16],<= 30%
same,fold induction at 0.063 mg/ml,[2],0.67
same,Activity,[17],<= 10%
same,Activity,[18],<= 30%
same,IC50,Trypanosoma cruzi [3],12.6 µM
same,Activity,[19],<= 20%
same,viability at 0.002 mg/ml,[4],116%
same,viability at 1 mg/ml,[5],216%
same,Activity,Trypanosoma cruzi [6],50%
same,Activity,Trypanosoma cruzi [7],85%
same,viability at 0.063 mg/ml,[8],117%
same,viability at 0.008 mg/ml,[9],104%
same,Activity,[10],> 40%
same,viability at 0.001 mg/ml,[11],106%
same,viability at 0.031 mg/ml,[12],107%
same,fold induction at 0.004 mg/ml,[13],0.69
same,inhibition,Trypanosoma cruzi [14],> 50%
